Series [1] in a line: MRT in mouse tumor implanted with mouse 4T1 cells at 5.7 mg/kg,iv measured upto 72 hrs. Format: ADME, organism-based, Neoplasm.
For series [2], the system named is 4T1. In words: Antitumor activity against mouse 4T1 cells implanted in BALB/c mouse assessed as decrease in lung metastasis at 5.7 mg/kg,iv administrated once per week for 4 weeks in presence of MDA-205 by H and E staining based assay. Format: functional, organism-based. The essentials:
(§1)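 BALB/c mice bearing orthotopic mammary fat pad 4T1 tumors, dosed iv weekly for 4 weeks with saline vehicle as control. Lung sections stained with hematoxylin and eosin and examined by light microscopy at 40× for metastasis, inflammatory infiltration and alveolar wall thickening.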

In series [3] the test system is 4T1. Put plainly: Antitumor activity against mouse 4T1 cells implanted in BALB/c mouse assessed as decrease in serum IL-6 level at 5.7 mg/kg,iv administrated once per week for 4 weeks in presence of MDA-205 by ELISA. Format: functional, organism-based. Background: In an ELISA, binding on a coated surface is turned into a signal by an enzyme label.
Series [4] in a line: Toxicity in BALB/c mouse xenografted with human MDA-MB-231 cells assessed as side effects at 5.7 mg/kg,iv administrated once per week for 3 weeks. Conditions: in vivo, 504 h. Type of series: organism-based. The essentials: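 Nude BALB/c nu/nu mice received subcutaneous human tumour cells into the right flank. Dosing started at mean tumour volume of 100–120 mm3, iv once weekly for 3 weeks; the taxane arm was an equimolar control. Body weight and overt side effects were monitored. Mean ± SEM, n = 8.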
(Xenograft models place foreign cells or tissue in a host animal.)

Series [5] has as its system 4T1. In words: Antitumor activity against mouse 4T1 cells implanted in BALB/c mouse assessed as decrease in lung injury at 5.7 mg/kg,iv administrated once per week for 4 weeks in presence of MDA-205 by H and E staining based assay. Type of series: functional, organism-based. The essentials:
as §1

A short description of series [6]: Cmax in mouse tumor implanted with mouse 4T1 cells at 5.7 mg/kg,iv measured upto 72 hrs. Format: ADME, organism-based, Neoplasm. Further details: time < 72 hrs, dose 5.7 mg/kg, route iv.
Series [7] is described as follows: Tmax in rat at 4 mg/kg,iv measured upto 24 hrs. Type of series: ADME, organism-based. Conditions: in vivo.
Series [8] can be described thus: Toxicity in Beagle dog assessed as erythema at 3 to 18 mg/kg,iv measured upto 24 hrs. Format: organism-based, Canis lupus familiaris. The conditions noted are these: in vivo, dose 3-18 mg/kg.
Series [9] deals with NCI-H522. In words: Antiproliferative activity against human NCI-H522 cells assessed inhibition of cell growth incubated for 72 hrs by SRB assay. Format: functional, cell-based. The conditions noted are these: NCI-H522, 72 h. A general note: The SRB assay estimates cell density from bound dye.
Series [10] can be described thus: AUC (0-t) in female Beagle dog at 2 mg/kg,iv measured upto 24 hrs. Format: ADME, organism-based, Canis lupus familiaris. Further details: dose 2 mg/kg, time < 24 hrs, route iv. The conditions noted are these: in vivo. The essentials:
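Single iv dose: rats 2, 4 or 8 mg/kg by intravenous injection; Beagle dogs 1, 2 or 4 mg/kg by intravenous infusion. Plasma concentration–time data were analysed by sex and pooled. Reported parameters: Cmax, Tmax, AUC0−t, AUC0−∞, MRT0−∞, t1/2, CL, Vss, given as mean ± SD.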

A short description of series [11]: MRT (0 to infinity) in Beagle dog at 4 mg/kg,iv measured upto 24 hrs. Conditions: in vivo. Type of series: ADME, organism-based, Canis lupus familiaris.
A short description of series [12]: MRT (0 to infinity) in female rat at 2 mg/kg,iv measured upto 24 hrs. Format: ADME, organism-based. The conditions noted are these: in vivo.
Series [13] in a line: Cmax in female rat at 8 mg/kg,iv measured upto 24 hrs. Type of series: ADME, organism-based. Details: time < 24 hrs, dose 8 mg/kg, route iv. The conditions noted are these: in vivo. The essentials:
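Rats were given a single iv injection at 2, 4 or 8 mg/kg. Plasma parent drug and released docetaxel were followed over time. Cmax, Tmax, AUC, MRT, t1/2, CL and Vss were reported for males, females and all animals combined.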

The nature of series [14]: Tmax in female Beagle dog at 2 mg/kg,iv measured upto 24 hrs. Type of series: ADME, organism-based, Canis lupus familiaris. Conditions: in vivo.
Series [15] can be described thus: Cmax in female Beagle dog at 2 mg/kg,iv measured upto 24 hrs. Type of series: ADME, organism-based, Canis lupus familiaris. Details: dose 2 mg/kg, time < 24 hrs, route iv. The conditions noted are these: in vivo. The method, boiled down:
(§2)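 Beagle dogs were given a single iv infusion at 1, 2 or 4 mg/kg. Plasma parent drug and released docetaxel were followed over time. Cmax, Tmax, AUC, MRT, t1/2, CL and Vss were reported by sex and for all dogs combined.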

Series [16] in a line: Drug metabolism in monkey hepatocytes assessed as docetaxel metabolite formation at 20 uM incubated for 180 mins. Format: ADME, cell-based, Macaca mulatta, Hepatocyte. The conditions noted are these: rhesus monkey, 3 h.
Series [17] concerns 4T1. In words: Antitumor activity against mouse 4T1 cells xenografted with BALB/c mouse assessed as reduction lung metastatic nodules at 5 to 20 mg/kg,iv administrated once per week for 4 weeks. Format: functional, organism-based. The conditions noted are these: dose 5-20 mg/kg. The method, boiled down: (§3)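 4T1 cells injected into the mammary fat pad of BALB/c mice; iv saline vehicle or 5, 10 or 20 mg/kg once weekly for 4 weeks; body weight, tumour volume, tumour weight, lung metastatic nodule count and metastasis score recorded; n = 10, mean ± SEM, ANOVA and Student's t test.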

Series [18] can be described thus: Drug distribution in rat small intestine at 4 mg/kg,iv measured by 0.25 hrs. Format: ADME, organism-based. Conditions: in vivo. The essentials:
(§4)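 Rats received 4 mg/kg iv. Parent drug and released docetaxel were assayed in tissues and plasma from the first sampling at 0.25 h to 24 h. The lower limit of quantitation was 200 ng/g.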

Series [19] can be described thus: Stability in rat hepatocyte assessed as compound remaining at 3 uM incubated upto 120 mins. Type of series: ADME, cell-based. Conditions: hepatocytes, 2 h.
Series [20] in a line: Drug distribution in rat kidney at 4 mg/kg,iv measured by 0.25 hrs. Format: ADME, organism-based. The conditions noted are these: in vivo. The essentials:
as §4

The nature of series [21]: Clearance in female Beagle dog at 2 mg/kg,iv measured upto 24 hrs. The conditions noted are these: in vivo. Format: ADME, organism-based, Canis lupus familiaris. The method, boiled down: as §2
A short description of series [22]: Toxicity in BALB/c mouse xenografted with human A549/Taxol cells assessed as body weight loss at 10 mg/kg,iv administrated once per week for 3 weeks. Format: organism-based, A549/TR. The conditions noted are these: in vivo, 504 h.
The nature of series [23]: MRT (0 to infinity) in male Beagle dog at 1 mg/kg,iv measured upto 24 hrs. Format: ADME, organism-based, Canis lupus familiaris. The conditions noted are these: in vivo.
Series [24] is described as follows: Volume of distribution at steady state in male rat at 2 mg/kg,iv measured upto 24 hrs. Type of series: ADME, organism-based. Conditions: in vivo, read-out: Vdss.
In series [25] the test system is NCI-H23. In words: Antiproliferative activity against human NCI-H23 cells assessed inhibition of cell growth incubated for 72 hrs by SRB assay. Format: functional, cell-based. The conditions noted are these: NCI-H23, 72 h.
The subject of series [26] is 4T1. In words: Antitumor activity against mouse 4T1 cells xenografted with BALB/c mouse assessed as inhibition of tumor growth at 5 to 20 mg/kg,iv administrated once per week for 4 weeks. Format: functional, organism-based. Conditions: dose 5-20 mg/kg. The essentials: as §3
Series [27] has as its system 4T1. Put plainly: Antitumor activity against mouse 4T1 cells implanted in BALB/c mouse assessed as increase in spleen NOD1 expression level at 5 to 20 mg/kg,iv administrated once per week for 4 weeks by western blot assay. Type of series: functional, organism-based. The conditions noted are these: dose 5-20 mg/kg. The method, boiled down: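 4T1 fat-pad model in BALB/c mice, iv once weekly for 4 weeks; MMP9, MMP2 and NOD1 in spleen, lung and tumour by western blot, β-actin loading control; bands averaged over five mice per group, representative of two independent experiments.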

A short description of series [28]: Toxicity in BALB/c mouse xenografted with human HCT-116 cells assessed as side effects at 10 mg/kg,iv administrated once per week for 3 weeks. Type of series: organism-based. Conditions: in vivo, 504 h.
Series [29] has as its system 4T1. In words: Antitumor activity against mouse 4T1 cells implanted in BALB/c mouse assessed as decrease in serum TIMP-1 level at 5 mg/kg,iv administrated once per week for 4 weeks by ELISA. Format: functional, organism-based. The essentials: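 4T1 fat-pad model in BALB/c mice, iv 5–20 mg/kg once weekly for 4 weeks, with vehicle and naive groups; serum MMP9, TIMP-1, IL-6 and S100A9 measured by mouse ELISA kits.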

Series [30] is described as follows: Prodrug conversion in mouse plasma implanted with mouse 4T1 cells assessed as half life of docetaxel at 4 mg/kg,iv measured upto 72 hrs. Type of series: ADME, organism-based. The conditions noted are these: in vivo.
For series [31], the system named is 4T1. In words: Antitumor activity against mouse 4T1 cells xenografted with BALB/c mouse assessed as inhibition of tumor growth at 20 mg/kg,iv administrated once per week for 4 weeks. Format: functional. The conditions noted are these: 4T1, 672 h. The essentials:
as §3

Series [32] is described as follows: Drug concentration in rat brain assessed as docetaxel concentration at 4 mg/kg,iv measured after 24 hrs. Format: ADME, organism-based. The conditions noted are these: in vivo. The method, boiled down: as §4

Calls of active or inactive are those of the source. The calls are words filed in the database; no cut-off is given here.

The term MRT denotes the average time that molecules of a dose stay in the body. In general, Cmax refers to the maximum level reached in the sampled fluid or tissue. The Tmax is the time from dosing to the highest level. Usually IC50 stands for the concentration that inhibits the measured activity by half. As usually defined, the AUC(0-t) is the area under the concentration-time curve up to a stated or last time point. A word on the MRT inf: it is the average time that molecules of a dose stay in the body. A word on the clearance: it is the rate of elimination divided by the concentration. By inhibition in vivo is commonly meant the change of the read-out against control, counted positive when it falls.

The compound `CC(=O)O[C@@]12CO[C@@H]1C[C@H](O)[C@@]1(C)C(=O)[C@H](O)C3=C(C)[C@@H](OC(=O)[C@H](O)[C@@H](NC(=O)OC(C)(C)C)c4ccccc4)C[C@@](O)([C@@H](OC(=O)c4ccccc4)[C@H]21)C3(C)C` [DOCETAXEL ANHYDROUS] yielded an MRT in series [1] of 73.3 h. In addition, the outcome in [2], in series [3] and in [5] was Active. Besides, the Activity result in [4] is “Non-Toxic”. The compound also had a Cmax in series [6] of 950 nM.

Turning to `CC(=O)O[C@@]12CO[C@@H]1C[C@H](O)[C@@]1(C)C(=O)[C@H](O)C3=C(C)[C@@H](OC(=O)[C@H](OC(=O)CCC(=O)NCCCC[C@H](NC(=O)CC[C@@H](NC(=O)[C@H](C)NC(=O)/C=C/c4ccc(F)cc4Cl)C(N)=O)C(=O)O)[C@@H](NC(=O)OC(C)(C)C)c4ccccc4)C[C@@](O)([C@@H](OC(=O)c4ccccc4)[C@H]21)C3(C)C`, the results for the Tmax in series [7] and in series [14] were 4.98 min and 30 min, respectively. Besides, the figures for the Activity result in series [8], in series [22] and in [28] were “Toxic”, “Non-Toxic” and “Non-Toxic”, respectively. Moreover, the IC50 in series [9] and in series [25] was 0.0163 µM in each case. For the same compound, the AUC(0-t) at 24 h in series [10] stood at 6970 ng·h/mL. In addition, the MRT inf amounted to 20.3 min in series [11], 8.64 min in series [12] and 12.1 min in series [23]. The Cmax in [13] came out at 62500 ng/mL; in series [15], 14700 ng/mL. For the same compound, the Drug metabolism entry in [16] is “Metabolite_Detected”. Besides, the result in series [17], in series [27] and in series [29] was Active. For the same compound, the Drug uptake entry in [18] is “Active”; in series [20], “Active”; in series [32], “Not Active”. Moreover, in series [19], the Stability entry is “Stable”. In series [21], this compound had a clearance of 5.04 mL/min/kg. For the same compound, in series [24], the Vd worked out at 0.076 L/kg. The inhibition result in series [26] was “Dose-Dependent Effect”. The t1/2 in [30] stood at 178 min. Moreover, the inhibition in vivo at 20 mg/kg in [31] was 57.2%.

The values above are taken from ChEMBL document CHEMBL5252546, “Salutaxel, a Conjugate of Docetaxel and a Muramyl Dipeptide (MDP) Analogue, Acts as Multifunctional Prodrug That Inhibits Tumor Growth and Metastasis” (J Med Chem, 2018).
